The target in test [1] is Dual specificity tyrosine-phosphorylation-regulated kinase 1B (Homo sapiens, UniProt Q9Y463). Briefly: Inhibition of DYRK1B (unknown origin).
Test [2] concerns the target Dual specificity tyrosine-phosphorylation-regulated kinase 1A (Homo sapiens, UniProt Q13627). Briefly: Inhibition of DYRK1A (unknown origin).
Test [3] deals with SW-620. Briefly: Anticancer activity against human SW-620 cells assessed decrease in nuclei size at 5 uM measured after 10 days by Hoechst33342 staining based 3D spheroid assay. In kind it is functional, cell-based. The settings on record: time 10.0 day. In outline:
(§1)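 3D spheroids grown in poly-HEMA-coated U-bottom wells. Compound added at days 3, 5 and 7. Cells were stained with Hoechst33342 for nuclei, calcein AM for live cells and ethidium homodimer-1 for dead cells. Images were taken on day 10 at 50×.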

For test [4], the system named is HCT-116. Briefly: Induction of autophagic cell death in human HCT-116 cells assessed as multi-vesicle formation. In kind it is functional, cell-based.
In test [5] the test system is SW480. Briefly: Anticancer activity against human SW480 cells assessed decrease in viable cells at 5 uM measured after 10 days by calcein AM staining based 3D spheroid assay. The settings on record: time 10.0 day. In kind it is functional, cell-based. In outline:
as §1

Test [6] has as its system SW480. Briefly: Cytotoxicity against human SW480 cells assessed as reduction in cell viability. In kind it is functional, cell-based.
In test [7] the test system is SW-620. Briefly: Cytotoxicity against human SW-620 cells assessed as reduction in cell viability. In kind it is functional, cell-based.
The next test has as its system HCT-15. Briefly: Cytotoxicity against human HCT15 cells assessed as reduction in cell viability. It counts as functional, cell-based.
The subject of test [8] is SW480. Briefly: Anticancer activity against human SW480 cells assessed dead cells at 5 uM measured after 10 days by Ethidium Homodimer-1 staining based 3D spheroid assay. It counts as functional, cell-based. The settings on record: time 10.0 day. In outline: as §1
A further test deals with HT-29. Briefly: Cytotoxicity against human HT29 cells assessed as reduction in cell viability. It counts as functional, cell-based.
In another test the test system is LoVo. Briefly: Cytotoxicity against human LOVO cells assessed as reduction in cell viability. In kind it is functional, cell-based.
For another test, the system named is RKO. Briefly: Cytotoxicity against human RKO cells assessed as reduction in cell viability. In kind it is functional, cell-based.
The test system of test [9] is SW480. Briefly: Anticancer activity against human SW480 cells assessed decrease in nuclei size at 5 uM measured after 10 days by Hoechst33342 staining based 3D spheroid assay. In kind it is functional, cell-based. The settings on record: time 10.0 day. In short, it runs like this:
as §1

In test [10] the test system is DLD-1. Briefly: Cytotoxicity against human DLD-1cells assessed as reduction in cell viability. In kind it is functional, cell-based.
For test [11], the system named is SW-620. Briefly: Anticancer activity against human SW-620 cells assessed decrease in viable cells at 5 uM measured after 10 days by calcein AM staining based 3D spheroid assay. In kind it is functional, cell-based. To be noted: time 10.0 day. In outline: as §1
In the next test the test system is COLO 205. Briefly: Cytotoxicity against human COLO205 cells assessed as reduction in cell viability. It counts as functional, cell-based.
Test [12] deals with SW-620. Briefly: Anticancer activity against human SW-620 cells assessed dead cells at 5 uM measured after 10 days by Ethidium Homodimer-1 staining based 3D spheroid assay. In kind it is functional, cell-based. The settings on record: time 10.0 day. In outline: as §1
The next test concerns LS174T. Briefly: Cytotoxicity against human LS174T cells assessed as reduction in cell viability. In kind it is functional, cell-based.
The test system of test [13] is HCT-116. Briefly: Cytotoxicity against human HCT116 cells assessed as reduction in cell viability. In kind it is functional, cell-based.
The subject of test [14] is DLD-1. Briefly: Induction of autophagic cell death in human DLD-1 cells assessed as multi-vesicle formation. It counts as functional, cell-based.
A further test has as its system Colon cancer cell line. Briefly: Cytotoxicity against patient-derived human colon cancer organoids assessed as reduction of crypt size and disruption of intact organoid structure at 10 uM measured after 5 days by Celltiter-glo luminescent assay relative to control. In kind it is functional, cell-based. The settings on record: time 5.0 day. (Cellular ATP, detected with luciferase, serves as a proxy for viable cell number.)

Each structure is given as a SMILES string. Active and inactive are the calls of the source. No cut-off for these calls is given here.

Sequence of Dual specificity tyrosine-phosphorylation-regulated kinase 1B (Q9Y463 whole entry): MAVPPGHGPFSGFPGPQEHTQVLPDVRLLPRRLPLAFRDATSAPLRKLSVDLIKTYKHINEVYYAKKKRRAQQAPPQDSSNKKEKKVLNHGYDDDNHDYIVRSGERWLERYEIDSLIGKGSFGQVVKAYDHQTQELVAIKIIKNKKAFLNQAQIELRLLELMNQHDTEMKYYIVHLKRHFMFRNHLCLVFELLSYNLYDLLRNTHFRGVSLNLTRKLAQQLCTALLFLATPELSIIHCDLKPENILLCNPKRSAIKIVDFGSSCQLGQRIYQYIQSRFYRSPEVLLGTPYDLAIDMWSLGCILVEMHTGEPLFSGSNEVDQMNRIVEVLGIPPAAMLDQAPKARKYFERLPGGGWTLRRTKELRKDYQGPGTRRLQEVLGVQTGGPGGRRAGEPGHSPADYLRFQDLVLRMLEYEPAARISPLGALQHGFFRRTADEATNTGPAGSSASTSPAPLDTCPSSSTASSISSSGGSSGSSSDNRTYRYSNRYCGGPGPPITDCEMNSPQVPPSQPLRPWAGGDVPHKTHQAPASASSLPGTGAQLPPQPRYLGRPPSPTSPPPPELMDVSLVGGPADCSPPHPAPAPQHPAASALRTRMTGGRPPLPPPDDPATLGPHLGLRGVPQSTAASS

The IC50 is the point on the concentration scale where inhibition reaches its midpoint. Consider `Nc1cccc(-c2n[nH]c3ncc(Br)cc23)c1`, for which, in [1], half-maximal inhibition (IC50) required 0.635 µM.
Same read-out and setting: to `Brc1cnc2[nH]nc(-c3cnn(Cc4ccccc4)c3)c2c1` belongs 0.121 µM.
In turn, `NC(=O)Nc1ccc(-c2cnc3[nH]nc(-c4ccc(O)cc4)c3c2)cc1` displayed a concentration for half-maximal inhibition (IC50) in test [1] of 0.01 µM.
Consider `Oc1ccc(-c2cnc3[nH]nc(-c4ccccc4)c3c2)cc1`, for which the IC50 in [1] came to 0.056 µM; in [2], 0.044 µM.
For the compound `COc1ncc(-c2n[nH]c3ncc(Br)cc23)cn1`, in test [1], the IC50 came to 0.141 µM.
Same read-out and setting: to `O=C(O)c1ccc(-c2n[nH]c3ncc(Br)cc23)cc1` belongs 1.05 µM.
Consider `COc1cccc(-c2n[nH]c3ncc(Nc4ccccc4)cc23)c1`, for which the figures for the IC50 in test [1] and in test [2] were 0.575 µM and 2.82 µM, respectively.
In turn, `Brc1cnc2[nH]nc(-c3ccccc3)c2c1` returned a 50% inhibitory concentration (IC50) in test [1] of 2.04 µM.
As for `COc1ncc(-c2n[nH]c3ncc(-c4ccc(OC)c(OC)c4)cc23)cn1`, the IC50 was determined as 0.167 µM in test [1] and 0.299 µM in [2].
In the same order, the values of `COc1ccc(-c2n[nH]c3ncc(-c4ccc(NC(C)=O)cc4)cc23)cc1` are 0.007 µM and 0.008 µM.
In the same order, the values of `COc1ccc(-c2n[nH]c3ncc(Nc4cccc(OCc5ccccc5)c4)cc23)cc1` are 0.309 µM and 0.309 µM.
Compound `COc1ccc(-c2n[nH]c3ncc(Br)cc23)cc1` returned a concentration for half-maximal inhibition (IC50) in [1] of 0.054 µM.
On the same count and under the same terms, to `COc1ccc(-c2n[nH]c3ncc(-c4ccc(NC(N)=O)cc4)cc23)cc1` belongs 0.002 µM.
On to `CC(=O)Nc1ccc(-c2n[nH]c3ncc(Br)cc23)cc1`, for which the 50% inhibitory concentration (IC50) in [1] amounted to 0.568 µM; in [2], 1.11 µM.
`CC(=O)Nc1cccc(-c2n[nH]c3ncc(-c4ccc(O)c(O)c4)cc23)c1`: the concentration for half-maximal inhibition (IC50) came out at 0.029 µM in test [1] and 0.024 µM in test [2].
Consider `O=[N+]([O-])c1cccc(-c2n[nH]c3ncc(Br)cc23)c1`, for which the IC50 in test [1] is > 5 µM.
With `COc1ccc(-c2cnc3[nH]nc(-c4cccc(NC(C)=O)c4)c3c2)cc1OC`, the IC50 in test [1] was 0.287 µM; in test [2] it was 0.632 µM.
As to `COc1ccc(-c2n[nH]c3ncc(Nc4ccccc4)cc23)cc1`, the IC50 in [1] was found to be 0.188 µM; in test [2] it was 0.365 µM.
In the same order, the values of `Brc1cnc2[nH]nc(-c3cncnc3)c2c1` are 4.04 µM and 0.092 µM.
The like results for `COc1ccc(-c2n[nH]c3ncc(Nc4cccc(O)c4)cc23)cc1` were, in that order, 0.031 µM and 0.033 µM.
Take `Brc1cnc2[nH]nc(-c3ccc4cc[nH]c4c3)c2c1`: in test [1], the 50% inhibitory concentration (IC50) was 0.615 µM.
`COc1cccc(-c2n[nH]c3ncc(Nc4cccc(OCc5ccccc5)c4)cc23)c1`: the IC50 was 3.68 µM in test [1] and > 5 µM in test [2].
The like results for `COc1cccc(-c2n[nH]c3ncc(Nc4cccc(O)c4)cc23)c1` were, in that order, 0.191 µM and 0.95 µM.
The like results for `COc1ccc(-c2n[nH]c3ncc(-c4ccc(OC)c(OC)c4)cc23)cc1` were, in that order, 0.097 µM and 0.075 µM.
In turn, `Brc1cnc2[nH]nc(-c3ccsc3)c2c1` gave an IC50 in test [1] of 0.736 µM.
On the same count and under the same terms, to `O=[N+]([O-])c1ccc(-c2n[nH]c3ncc(Br)cc23)cc1` belongs > 5 µM.
In the case of `Oc1ccc(-c2cnc3[nH]nc(-c4ccc(O)cc4)c3c2)cc1`, the results for the IC50 in test [1] and in test [2] were 0.006 µM and 0.005 µM, respectively.
Consider `Oc1ccc(-c2n[nH]c3ncc(-c4ccc(O)c(O)c4)cc23)cc1`, for which the result in the test on SW-620 [3], with HCT-116 [4], in the test on SW480 [5], in the test with SW480 [8], in the test on SW480 [9] and in the test with SW-620 [11] was Active. Besides, the result with SW-620 [12], in the test with DLD-1 [14] and in the test on Colon cancer cell line was Active. The half-inhibitory concentration (IC50) in the test on SW480 [6] was determined as 4.13 µM; with SW-620 [7], 3.97 µM; in the test on HCT-15, 20.1 µM; in the test on HT-29, 10.9 µM; in the test with LoVo, 19.1 µM; in the test with RKO, 1.1 µM. Further, the concentration for half-maximal inhibition (IC50) in the test on DLD-1 [10] came to 2.45 µM; in the test on COLO 205 it was 6.22 µM; with LS174T it was 37.5 µM; in the test with HCT-116 [13], 1.57 µM.
For `Oc1ccc(-c2n[nH]c3ncc(Br)cc23)cc1`, the 50% inhibitory concentration (IC50) is 0.087 µM in [1] and 0.056 µM in test [2].
As for `CC(=O)Nc1cccc(-c2n[nH]c3ncc(Br)cc23)c1`, the IC50 in test [1] was determined as 0.257 µM; in test [2] it was 0.638 µM.
Turning to `CS(=O)(=O)Nc1ccc(-c2cnc3[nH]nc(-c4ccc(O)cc4)c3c2)cc1`, the half-maximal inhibitory concentration (IC50) in test [1] amounted to 0.005 µM.
For the compound `COc1ccc(-c2n[nH]c3ncc(Nc4cc(C(F)(F)F)cc(C(F)(F)F)c4)cc23)cc1`, the results for the 50% inhibitory concentration (IC50) in test [1] and in test [2] were 1.27 µM and 3.55 µM, respectively.
In the same order, the values of `Oc1cccc(-c2cnc3[nH]nc(-c4cccc(O)c4)c3c2)c1` are 0.039 µM and 0.213 µM.
Turning to `COc1cccc(-c2n[nH]c3ncc(Br)cc23)c1`, the IC50 in [1] is > 5 µM.
In the case of `COc1ncc(-c2n[nH]c3ncc(-c4ccc(O)c(O)c4)cc23)cn1`, inhibition in [1] was half-maximal at 0.015 µM (IC50).
As to `c1ccc(-c2cnc3[nH]nc(-c4ccccc4)c3c2)cc1`, the 50% inhibitory concentration (IC50) in test [1] and in [2] was > 5 µM throughout.
In test [1], `CC(=O)Nc1ccc(-c2cnc3[nH]nc(-c4ccc(O)cc4)c3c2)cc1` yielded an IC50 of 0.013 µM.

Source of the values: ChEMBL document CHEMBL4819156, “Synthesis of novel 1H-Pyrazolo[3,4-b]pyridine derivatives as DYRK 1A/1B inhibitors” (Bioorg Med Chem Lett, 2021).
